# Most compounds without a hit are left out; they make up all but 2.2% or so of the library.
# TRAIL sens C8 – viability loss with TRAIL in NB7+C8 cells, primary screen, TRAIL sensitizer project, cell-based, ATPlite luminescence. actives 1% (n = 360,000). inhibition (viability loss, TRAIL sensitization), % at 10 µM;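 active = compounds causing at least 50% loss of cell viability in the single-dose screen, relative to plate controls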
# FLuc stim CS – FLuc activators, initial screening, artefact control for FLuc-dependent activation tests, biochemical, ATPlite luminescence. Luciferin 4-monooxygenase (Photinus pyralis), P08659. ATPlite luciferase biochemical, 10 min; 0 = ATP-free wells, 1 = DMSO control. activation factor at 10 µM. 200,000 tested, under 10 active. AID 1027, 2008;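 active = luciferase activation factor, scaled between plate controls, of at least 2 with compound at 10 µM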
#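 Material: luciferase plus luciferin reagent, cell-free. Medium: PBS buffer for ATP. Also added: ATP substrate, dispensed from a 10.24 µM working solution in PBS. Doses: test compounds dosed from 2 mM stocks in 100% DMSO. Incubation: 10 min post-reagent at room temperature. Technique: light output (luminescence). Read-out basis: luminescence gain marking luciferase activators.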
# Wee1 stabilizer – Wee1 degradation inhibitors, primary screen, cell-based, HeLa, Wee1K328M-luciferase, luminescence; Wee1-like protein kinase (Homo sapiens), P30291; HeLa Luc-Wee1K328M stability; 100% = proteasome inhibitor MG132 effect; reporter increase, % at 5 µM; actives 1.2% (n = 220,000); AID 1321, 2008;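 active = activation above the mean of all tested compounds plus 3 SD, set per screening run, cut at about 8.8% in these data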;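 note: cells exposed to compound for 20 h before luminescence read; 0% = DMSO alone and 100% = MG132 at 30 µM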
# Target sequence (P30291 whole entry K328M): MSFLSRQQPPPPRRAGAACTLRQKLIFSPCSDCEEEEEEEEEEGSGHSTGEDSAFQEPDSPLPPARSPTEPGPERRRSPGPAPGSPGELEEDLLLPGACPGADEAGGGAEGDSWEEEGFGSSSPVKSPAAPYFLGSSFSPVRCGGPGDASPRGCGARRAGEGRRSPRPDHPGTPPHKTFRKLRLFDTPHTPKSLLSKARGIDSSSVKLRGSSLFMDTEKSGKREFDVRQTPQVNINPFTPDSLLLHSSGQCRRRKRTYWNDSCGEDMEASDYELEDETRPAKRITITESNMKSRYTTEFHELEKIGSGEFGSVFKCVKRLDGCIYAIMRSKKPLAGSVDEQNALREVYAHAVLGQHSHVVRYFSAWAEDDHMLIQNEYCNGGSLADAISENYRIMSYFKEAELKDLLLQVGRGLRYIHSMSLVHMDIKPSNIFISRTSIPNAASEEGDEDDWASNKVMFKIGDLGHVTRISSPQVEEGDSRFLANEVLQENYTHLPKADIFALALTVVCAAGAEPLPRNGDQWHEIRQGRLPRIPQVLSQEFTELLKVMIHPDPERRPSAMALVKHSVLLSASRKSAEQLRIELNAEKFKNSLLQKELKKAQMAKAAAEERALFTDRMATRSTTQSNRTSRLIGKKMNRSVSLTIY
# FLuc inhib CS – firefly luciferase enzyme inhibitors, primary screen, artefact control for luciferase-based inhibitor screens, biochemical, luminescence, ATPLite | actives 1.5% (n = 200,000) | inhibition, % at 10 µM | AID 1006, 2008 | Luciferin 4-monooxygenase (Photinus pyralis), P08659 | 10 min;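 active = inhibition above about 50% when tested at 10 µM, limit read from the data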
# PPC-1+TRAIL kill – compounds killing PPC-1 cancer cells with TRAIL present, primary screen, TRAIL potentiator project, ATPLite luminescence, uHTS; PPC-1 cells + TRAIL, ATPLite viability luminescence; actives 0.41% (n = 220,000); cell killing (% activity), % at 4 µM or 5 µM;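 active = cell killing above 50% in the first pass at 4 µM, then a duplicate retest at 5 µM averaging 50% or more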;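 note: plate controls were cells with TRAIL plus DMSO for no effect and medium-only wells lacking cells for full effect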
# PKD1 kinase inh – inhibitors of human PKD1 kinase, biochemical, fluorescence polarization. inhibition, % (test concentration not listed). Serine/threonine-protein kinase D1 (Homo sapiens), Q15139. AID 797, 2007. PKD1 kinase fluorescence polarization assay. actives 0.056% (n = 200,000); in the data active = inhibition above about 50%
# * hit, by the source's call; / = not tested or not shown.
SMILES,TRAIL sens C8,FLuc stim CS,Wee1 stabilizer,FLuc inhib CS,PPC-1+TRAIL kill,PKD1 kinase inh
Cc1ccc(C(=O)COC(=O)c2cc(=O)[nH]c3ccccc23)cc1,34,0.6,-1,35,19,-3
CC(=O)NC(Cc1ccccc1)C(=O)OCC(=O)c1ccc(Br)cc1 (configuration not stated),-1,1,0,0,27,0
Clc1nc(Cl)c2ncn(-c3ccccc3)c2n1,65*,/,/,/,/,/
Cc1ccc(C(=O)O/N=C(\N)c2ccccn2)c(C)c1,94*,/,/,/,/,/
CCN(c1ccccc1)S(=O)(=O)c1nnc(NC(=O)C(C)(C)C)s1,-10,/,/,/,/,/
O=S1(=O)CC(N2CCCCC2)CN1Cc1cn(Cc2cccc(Cl)c2)nn1 (configuration not stated),-11,/,/,/,/,/
O=[N+]([O-])c1cccc(/C=C/c2ccccn2)c1,-14,/,10.0*,/,3,/
O=C(N/N=C\c1cc(Br)ccc1O)c1ccc(S(=O)(=O)N2CCCCC2)cc1,32,1.1,9.1*,-6,41,-13
Oc1c(/C=N/c2ccccn2)sc2ccccc12,-9,/,2,/,2,/
O=C(CSc1nc2ccccc2c(=O)n1NC(=O)c1ccccc1)c1ccccc1,-23,0.9,4,10,11,-9
N/C(=N\OC(=O)c1ccc2c(c1)OCO2)c1ccncc1,60*,/,1,/,19,/
O=C(CCC(=O)Nc1ccc(F)cc1)N/N=C/c1cccnc1,-6,/,/,/,/,/
Oc1c(C=Nc2ccccc2)sc2ccccc12,17,0.1,-1,95*,/,1
Cn1nc(-c2ccc(C(=O)NCC3CCCO3)cc2)c2ccccc2c1=O (configuration not stated),3,1,5,4,11,9
Cc1ccc(C(=O)Nc2nc3ccccc3c(=O)s2)cc1,61*,0.2,-3,80*,40,-6
Cc1cc(C(=O)Nc2ccc(N3CCCCC3)cc2)no1,40,/,9.1*,/,17,/
Cc1cc(NC(=O)NC(=O)c2cccc(OC(F)(F)C(F)F)c2)n[nH]1,2,1,2,1,-11,-1
Cc1ccc(Nc2nc3ccccc3c(=O)s2)cc1C,29,1,10*,-4,18,-6
COc1ccccc1Nc1nnc(SCC(=O)NC2CC2)s1,-2,/,/,/,/,/
COC(=O)c1ccc(C(=O)OC)c(=O)[nH]1,-2,/,-3,/,6,/
CCS(=O)(=O)c1ncc(Cl)c(C(=O)Nc2ccccc2OC)n1,89.5*,/,/,/,/,/
O=c1c2c(nc3cc(-c4ccccc4Cl)[nH]n13)CCS2,36,0.3,-4,74*,37,-5
COc1ccc(/C(N)=N/OC(=O)c2cccc([N+](=O)[O-])c2)cc1,10,0.9,-2,13,7,-2
CN1OC[C@@H]2CN[C@H](c3ccc(-c4ccc(C#N)cc4)cc3)C[C@@H]21,18,/,/,/,/,/
Cc1ccc(/C=C/C2=NN(C)C(=O)CC2)cc1,53*,0.2,6,78*,39,-4
SMILES,TRAIL sens C8,FLuc stim CS,Wee1 stabilizer,FLuc inhib CS,PPC-1+TRAIL kill,PKD1 kinase inh
O=C1c2cc(F)ccc2-n2c1nc1ccccc1c2=O,55*,/,/,/,/,/
Cc1ccc(S(=O)(=O)N(C)C)cc1NC(=O)C(C)Sc1ccccc1 (configuration not stated),-10,1,1,-3,17,0
O=C(NCc1ccccc1)C(c1ccc(F)cc1)N(C(=O)c1csnn1)C1CCCC1 (configuration not stated),8,/,/,/,/,/
O=C1CCCC[C@@H](O)[C@H](O)C[C@H](c2ccccc2)O1,-14,/,/,/,/,/
NS(=O)(=O)c1ccc(NC(=S)NCc2ccco2)cc1,-2,1,-2,-2,20,3
COc1ccc(CNc2oc(-c3cccc4ccccc34)nc2P(=O)(OC)OC)cc1,-16,1.1,9.8*,-6,24,-3
CCOC(=O)c1sc(NC(=O)c2ccc(OC(C)=O)cc2)nc1C,65*,0.9,-2,7,50,4
Cn1cnc2nc[nH]c2c1=S,-9,/,/,/,/,/
COc1cccc(N2CC(O)Cn3c2nc2c3c(=O)[nH]c(=O)n2C)c1 (configuration not stated),-7,/,/,/,/,/
O=C(CNC(=O)c1ccccc1)OCC(=O)c1cccs1,-12,/,/,/,/,/
CCOC(=O)c1sc(NC(=O)c2ccc(OC)cc2)nc1C,9,0.9,-3,10,6,5
CCCn1c(C)cc(C(=O)COC(=O)c2cc(S(=O)(=O)NCC(C)C)c(Cl)cc2Cl)c1C,94*,1,2,-4,-11,-3
Cc1ccc(C(=O)Nc2nc(C)c(C)s2)o1,9,0.6,3,40,1,0
Cc1ccc2nc(CSc3nc(C)ccc3C#N)[nH]c2c1,46,0.4,5,65*,33,2
Cn1nc(-c2ccc(OCC(=O)NCC3CCCO3)cc2)c2ccccc2c1=O (configuration not stated),8,1.1,9.6*,-9,11,-1
O=C1C(=Cc2cccc(Cl)c2)CCc2ccccc21,9,/,/,/,/,/
COc1ccccc1NC(CC(=O)c1ccccc1)C(=O)OCC(=O)c1ccc(C)cc1 (configuration not stated),65*,1,-1,-3,0,-8
CC(=O)c1sc(NC(=O)c2ccc(C)c(C)c2)nc1C,33,0.7,2,31,-9,3
Cc1ccc(C(=O)COC(=O)COc2ccccc2O)cc1C,-3,/,/,/,/,/
COc1ccc(Cn2c(SCc3ccccc3C)nc3cc(OC)c(OC)cc3c2=N)cc1,86*,1.1,-1,-7,8,4
N/C(=N\OC(=O)c1ccccc1[N+](=O)[O-])c1ccccn1,26,0.3,5,69*,/,-3
CN1/C(=C/C(=O)c2cccs2)Sc2ccccc21,57*,0.2,4,77*,46,3
Cc1cccc(C(=O)O/N=C(\N)c2ccc(Cl)cc2)c1,34,/,/,/,/,/
COc1ccccc1C=C1CCc2ccccc2C1=O,77*,/,/,/,/,/
CC1(C)CC(=O)C(N=Nc2cc(Cl)c(Cl)c(Cl)c2)=C(O)C1,23,1,-3,-2,6,-2
O=C(CSc1nc2ccccc2c(=O)n1NC(=O)c1ccccc1)c1ccc(Cl)cc1,3,1,9.3*,-1,12,2
O=C(Nc1ccon1)c1ccc(OC2CCCC2)cc1,27,0.4,6,59*,20,-13
CC(=O)c1ccc(NC(=O)CSc2nc(N)c3cc4c(nc3n2)CCCC4)cc1,52*,0.5,6,48,23,-3
CCCCn1c(Nc2ccccc2)nc2ccccc21,-5,1,0,0,-6,-3
CCc1c(C)nc2cc(-c3ccccc3)[nH]n2c1=O,15,/,/,/,/,/
